Consider seven compounds from PubChem BioAssay.

Calls of active or inactive are those of the source.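 Rule for the calls, unless noted: active = compounds giving at least 50% inhibition in the cell-based MKP-3 phosphatase rescue imaging test; inactive = the rest.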

Test [1] is described as follows: inhibitors of TNFa-induced NFkB p65 translocation, primary screen, imaging, HUVEC, MLSMR starter and 10KST1 sets (AID 438;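 active = inhibition above 20% together with a positive visual image hit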;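 note: compound added about 3h40 before a 20 min TNFalpha stimulation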;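 for inhibition: signal is the nuclear over cytoplasmic p65 intensity ratio per well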). The following applies: HUVEC TNFa-induced p65 nuclear translocation; cell count: measured here: nuclei count (cytotoxicity indicator), at 2.08 µM; inhibition: at 2 µM, stronger effect = higher value, 0% TNFa-plus-vehicle, 100% no-TNFa wells.
Test [2] is described as follows: inhibitors of E-selectin induction by TNFa, primary screen, imaging, HUVEC, immunofluorescence, MLSMR starter and 10KST1 sets (AID 487;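 active = visually confirmed hit in the image check and inhibition above 20%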;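 for inhibition: signal is fraction of cell area covered by stained E-selectin grains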;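 for nuclei count: 100% = median nuclei count of all wells on the same plate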). The following applies: HUVEC TNFalpha-induced E-selectin immunofluorescence imaging, at 2 µM; inhibition: stronger effect = higher value; nuclei count: measured here: cell number, toxicity.
Test [3] is described as follows: DUSP6 inhibitors restoring Erk phosphorylation by chemical complementation, primary imaging in DUSP6-transfected HeLa (AID 609).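 For inhibition: phospho-Erk level distribution per well compared with pooled transfected vehicle control wells.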 The settings on record: HeLa MKP-3 transfected, phospho-Erk imaging KS statistic, at 10 µM, cells stimulated with TPA for 15 min.
Test [4] has as its target Dual specificity protein phosphatase 6 (Homo sapiens) (UniProt Q16828). Described as above. The following applies: HeLa MKP-3 transfected, phospho-Erk imaging KS statistic; at 10 µM; stronger effect = higher value; cells stimulated with TPA for 15 min.
For test [5], the target named is Voltage-gated potassium channel subunit beta-2 (Rattus norvegicus) (UniProt P62483). Kind of test: KvBeta enzyme negative modulators, primary screen, biochemical, NADPH fluorescence (AID 622;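 active = fluorescence slope higher than the sample average by over 3 SD, cut at about -0.22 in these data, passing the limit was not always enough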;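 note: slope of raw intensity against log time taken from 70 to 1610 s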). The following applies: recombinant KvBeta, 4-cyanobenzaldehyde reduction, at 10 µM, stronger effect = higher value.
Test [6] shares this target. Kind of test: KvBeta positive modulators, primary screen, biochemical, NADPH fluorescence (AID 623;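 active = NADPH fluorescence slope more negative than the mean of all samples by about 3 SD, 99.7% confidence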;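 note: fluorescence intensity change per second fitted from 20 to 320 s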). The settings on record: Recombinant KvBeta, NADPH fluorescence decrease slope, 10 min; at 10 µM; stronger effect = lower value.
The target of test [7] is Alpha-2C adrenergic receptor (Homo sapiens) (UniProt P18825). Kind of test: modulators of alpha2C/GIRK thallium flux, primary screen, cell-based, HEK293 alpha2C/GIRK1/2 (AID 624;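 active = fluorescence slope after compound addition differing from the mean of all screened samples at 99.7% confidence, in either direction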;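 note: slope of fluorescence ratio to pre-addition baseline per second over 15 to 24 s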). The settings on record: thallium flux BTC fluorescence, at 10 µM, actives lie on both sides.
Test [8] in a line: inhibitors of larval lipid processing in zebrafish, primary screen, whole organism, PED6 fluorescence, gall bladder and intestine (AID 686;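 active = a full or partial loss of lipid-probe fluorescence in the fish gall bladder, intestine or both, judged by eye; inactive = no fluorescence loss, or compound toxic to the fish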;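 note: larvae 5 to 7 days old with five fish per well; signal comes from phospholipase A2 cleavage of quenched PED6 carried via bile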). The following applies: Zebrafish larvae PED6 lipid processing, fluorescence scoring; screened at 20 µM (by protocol). The procedure, abridged: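 system = live zebrafish larvae aged 5-7 days, whole organism | probe or stimulus = ingested quenched lipid PED6 at 100 nM | doses = 20 µM single dose | timing = overnight exposure | detection = fluorescence microscopy with visual scoring of gall bladder and intestine | read-out = visual per-well fluorescence inhibition score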

A short description of test [9]: inhibitors of Chlamydomonas gravitaxis, primary screen, whole organism, Chlamydomonas reinhardtii, WT vs cilia-less mutant, absorbance, 96-well (AID 463189;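 active = inhibition at or above 50% relative to wild type and mutant plate controls; inactive = inhibition below 50%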;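 note: 0% = wild type cc124 cells in DMSO and 100% = ciliumless bld1 mutant cells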). The following applies: OD600 absorbance, 2 days, at 10 µM, stronger effect = higher value.
Setting [10] is: measured here: cell density z-score.
Setting [11] is: measured here: nuclear c-Myc green intensity z-score.
[12] abbreviates: measured here: nuclear pErk red intensity z-score, stronger effect = higher value.

Chain of Voltage-gated potassium channel subunit beta-2 (Rattus norvegicus) (P62483 whole entry, looked up): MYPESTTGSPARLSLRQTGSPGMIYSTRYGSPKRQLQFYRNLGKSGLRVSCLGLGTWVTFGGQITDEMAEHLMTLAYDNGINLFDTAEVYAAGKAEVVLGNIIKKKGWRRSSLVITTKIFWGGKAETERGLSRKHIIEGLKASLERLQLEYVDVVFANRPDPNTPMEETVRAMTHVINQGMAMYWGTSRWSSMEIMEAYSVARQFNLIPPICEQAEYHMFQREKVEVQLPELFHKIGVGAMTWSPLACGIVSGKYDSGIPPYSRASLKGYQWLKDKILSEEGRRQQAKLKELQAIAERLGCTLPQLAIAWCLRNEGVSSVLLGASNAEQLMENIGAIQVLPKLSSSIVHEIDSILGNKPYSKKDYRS
Chain of Dual specificity protein phosphatase 6 (Homo sapiens) (Q16828 whole entry, looked up): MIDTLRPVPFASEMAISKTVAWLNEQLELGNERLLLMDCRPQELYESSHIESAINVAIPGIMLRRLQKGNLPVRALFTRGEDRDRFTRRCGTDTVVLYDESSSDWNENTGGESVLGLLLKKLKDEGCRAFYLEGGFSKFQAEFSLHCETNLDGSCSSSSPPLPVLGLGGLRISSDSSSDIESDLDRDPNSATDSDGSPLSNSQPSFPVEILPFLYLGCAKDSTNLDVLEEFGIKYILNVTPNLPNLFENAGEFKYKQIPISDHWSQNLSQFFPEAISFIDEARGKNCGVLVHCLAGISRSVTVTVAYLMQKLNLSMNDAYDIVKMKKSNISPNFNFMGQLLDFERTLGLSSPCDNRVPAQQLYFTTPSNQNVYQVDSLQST
Chain of Alpha-2C adrenergic receptor (Homo sapiens) (P18825 whole entry, looked up): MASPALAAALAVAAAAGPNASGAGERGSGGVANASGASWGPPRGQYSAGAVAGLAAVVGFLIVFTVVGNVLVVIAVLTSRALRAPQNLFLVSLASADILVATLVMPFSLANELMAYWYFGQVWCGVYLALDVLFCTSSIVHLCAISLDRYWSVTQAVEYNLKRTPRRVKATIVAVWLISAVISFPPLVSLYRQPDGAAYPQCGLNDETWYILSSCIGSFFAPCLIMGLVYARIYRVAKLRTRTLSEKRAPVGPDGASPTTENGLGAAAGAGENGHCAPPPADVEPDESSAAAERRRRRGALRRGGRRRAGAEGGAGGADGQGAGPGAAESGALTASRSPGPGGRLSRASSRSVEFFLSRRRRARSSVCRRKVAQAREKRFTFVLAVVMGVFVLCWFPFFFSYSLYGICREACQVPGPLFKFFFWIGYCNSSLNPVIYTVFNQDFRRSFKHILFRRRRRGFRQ

As a reminder, the inhibition is the relative decrease from the control value, in per cent. As to `N#CC1=C(SCc2ccccc2)NC2=C(C(=O)CCC2)C1c1ccc2c(c1)OCO2` (stereo unspecified), in test [1], the cell count is 490. Moreover, the inhibition is -28.9% (inactive) in test [1], -54.8% (inactive) in test [2], -4.27% (inactive) in [4] and -2.38% (inactive) in test [9]. The compound further registered a nuclei count in test [2] of 138%. Besides, the z-score in [3] (setting [10]) is 0.352; in [3] (setting [11]) it was -1.14; in [3] (setting [12]), -1.35. In addition, the fluorescence slope in test [5] was -0.525 (inactive). In [6], the NADPH fluorescence slope was -5.3e-05 (inactive). In test [7], the slope was 0.0074 (inactive). For the same compound, in test [8], the compound was called inactive.

As for `CC1(C)Cc2c(C#N)c(NCC3CCCO3)nc(-c3ccco3)c2CO1` (stereo unspecified), in test [1], the cell count came to 508. For the same compound, the inhibition was -1.3% (inactive) in [1], -83% (inactive) in [2], 11.9% (inactive) in test [4] and 1.27% (inactive) in test [9]. In test [2], this compound had a nuclei count of 123%. Further, the z-score in test [3] (setting [10]) was -1.04; in test [3] (setting [11]), 1.4; in test [3] (setting [12]), -1.27. Moreover, the fluorescence slope in [5] was -0.337 (inactive). For the same compound, in test [6], the NADPH fluorescence slope was 1e-05 (inactive). For the same compound, the slope in test [7] was 0.00551 (inactive). In addition, in [8], the call was inactive.

In the case of `COC(=O)C(NC(C)=O)(Nc1ccc(Br)cc1)C(=O)OC`, in test [1], the cell count was found to be 485. Besides, the inhibition is -1.7% (inactive) in [1], -127% (inactive) in test [2], 18.2% (inactive) in test [4] and -10.2% (inactive) in [9]. Also, the nuclei count in test [2] is 153%. The z-score in [3] (setting [10]) is 0.275; in test [3] (setting [11]) it was 0.746; in test [3] (setting [12]), -1.04. The fluorescence slope in [5] was -0.537 (inactive). The NADPH fluorescence slope in [6] was -1.5e-05 (inactive). For the same compound, the slope in [7] was 0.00456 (inactive). Further, in [8], the compound was called inactive.

Regarding `O=C(CNC1C(=O)Nc2ccccc21)Sc1ccccc1` (stereo unspecified), the cell count in [1] came out at 636. Moreover, the inhibition in [1] is -12.1% (inactive); in test [2] it was -63.1% (inactive); in test [4], 14.4% (inactive); in [9], -11.8% (inactive). In addition, the nuclei count in test [2] worked out at 118%. Moreover, the figures for the z-score in test [3] (setting [10]), in test [3] (setting [11]) and in test [3] (setting [12]) were 1.09, -0.106 and -0.738, respectively. The fluorescence slope in [5] is -0.383 (inactive). Moreover, in [6], the NADPH fluorescence slope is -1.8e-06 (inactive). The slope in test [7] is 0.00502 (inactive). In addition, the compound was classed as inactive in test [8].

For `CCCCCCc1cc2cc(-c3nnc(-c4ccccc4O)o3)c(=O)oc2cc1O`, the cell count in test [1] was 473. Also, the inhibition in test [1] is -2.3% (inactive); in [2] it was -99.6% (inactive); in [4], -7.79% (inactive); in test [9], 13.3% (inactive). Also, the nuclei count in [2] stood at 122%. For the same compound, the z-score in [3] (setting [10]) is -0.061; in test [3] (setting [11]), 1.83; in [3] (setting [12]), -1.3. Besides, in test [5], the fluorescence slope is -0.274 (inactive). Further, in test [6], the NADPH fluorescence slope is 5.9e-06 (inactive). For the same compound, in test [7], the slope was 0.0685 (active). Also, the call in [8] was inactive.

`CC1CN(C2CCN(C(=O)c3ccccc3Cl)CC2)CC(C)O1` (stereo unspecified): the cell count in test [1] came out at 445. Moreover, the inhibition in test [1] is -0.2% (inactive); in test [2], -214% (inactive); in test [4], -5.62% (inactive); in [9], 0.742% (inactive). The nuclei count in [2] worked out at 151%. Moreover, the figures for the z-score in [3] (setting [10]), in [3] (setting [11]) and in test [3] (setting [12]) were -0.321, -1.49 and -0.453, respectively. The fluorescence slope in test [5] is -0.348 (inactive). Moreover, the NADPH fluorescence slope in test [6] is -1.1e-05 (inactive). For the same compound, the slope in test [7] is 0.00459 (inactive). In addition, the outcome in test [8] was inactive.

With `CCCCNC(=O)C(C#N)c1nc2ccccc2nc1N1CCN(Cc2ccc3c(c2)OCO3)CC1` (stereo unspecified), the cell count in test [1] came to 555. Moreover, the inhibition is -0.5% (inactive) in test [1], 21.5% (inactive) in test [2], 15% (inactive) in [4] and 12.9% (inactive) in test [9]. In addition, the nuclei count in test [2] amounted to 145%. The results for the z-score in test [3] (setting [10]), in [3] (setting [11]) and in test [3] (setting [12]) were -1.05, -1.11 and 1.27, respectively. For the same compound, the fluorescence slope in [5] was -0.362 (inactive). Also, in test [6], the NADPH fluorescence slope was -1.5e-05 (inactive). Also, the slope in [7] is 0.00451 (inactive). In addition, the call in test [8] was inactive.
